Source: ChEMBL document CHEMBL3779881, “Property Focused Structure-Based Optimization of Small Molecule Inhibitors of the Protein-Protein Interaction between Menin and Mixed Lineage Leukemia (MLL)” (J Med Chem, 2016)

Columns and labels:
[1] = Growth inhibition of Hoxa9/Meis1 transformed mouse bone marrow cells after 7 days by MTT assay; format: functional; settings: Bone marrow cell, 168 h
[2] = Half life in CD-1 mouse liver microsomes at 1 uM after 3 to 60 mins by LC-MS/MS analysis; format: ADME
[3] = Growth inhibition of MLL-AF9 transformed mouse bone marrow cells after 7 days by MTT assay; format: functional; settings: Bone marrow cell, 168 h
[4] = biological target: Menin/Histone-lysine N-methyltransferase MLL (Homo sapiens, UniProt O00255); assay: Inhibition of menin-MLL interaction (unknown origin) after 1 hr by fluorescence polarization assay; format: protein assay
Sequence of Menin/Histone-lysine N-methyltransferase MLL (Q03164 1-2718 partner limits assumed, one chain of several): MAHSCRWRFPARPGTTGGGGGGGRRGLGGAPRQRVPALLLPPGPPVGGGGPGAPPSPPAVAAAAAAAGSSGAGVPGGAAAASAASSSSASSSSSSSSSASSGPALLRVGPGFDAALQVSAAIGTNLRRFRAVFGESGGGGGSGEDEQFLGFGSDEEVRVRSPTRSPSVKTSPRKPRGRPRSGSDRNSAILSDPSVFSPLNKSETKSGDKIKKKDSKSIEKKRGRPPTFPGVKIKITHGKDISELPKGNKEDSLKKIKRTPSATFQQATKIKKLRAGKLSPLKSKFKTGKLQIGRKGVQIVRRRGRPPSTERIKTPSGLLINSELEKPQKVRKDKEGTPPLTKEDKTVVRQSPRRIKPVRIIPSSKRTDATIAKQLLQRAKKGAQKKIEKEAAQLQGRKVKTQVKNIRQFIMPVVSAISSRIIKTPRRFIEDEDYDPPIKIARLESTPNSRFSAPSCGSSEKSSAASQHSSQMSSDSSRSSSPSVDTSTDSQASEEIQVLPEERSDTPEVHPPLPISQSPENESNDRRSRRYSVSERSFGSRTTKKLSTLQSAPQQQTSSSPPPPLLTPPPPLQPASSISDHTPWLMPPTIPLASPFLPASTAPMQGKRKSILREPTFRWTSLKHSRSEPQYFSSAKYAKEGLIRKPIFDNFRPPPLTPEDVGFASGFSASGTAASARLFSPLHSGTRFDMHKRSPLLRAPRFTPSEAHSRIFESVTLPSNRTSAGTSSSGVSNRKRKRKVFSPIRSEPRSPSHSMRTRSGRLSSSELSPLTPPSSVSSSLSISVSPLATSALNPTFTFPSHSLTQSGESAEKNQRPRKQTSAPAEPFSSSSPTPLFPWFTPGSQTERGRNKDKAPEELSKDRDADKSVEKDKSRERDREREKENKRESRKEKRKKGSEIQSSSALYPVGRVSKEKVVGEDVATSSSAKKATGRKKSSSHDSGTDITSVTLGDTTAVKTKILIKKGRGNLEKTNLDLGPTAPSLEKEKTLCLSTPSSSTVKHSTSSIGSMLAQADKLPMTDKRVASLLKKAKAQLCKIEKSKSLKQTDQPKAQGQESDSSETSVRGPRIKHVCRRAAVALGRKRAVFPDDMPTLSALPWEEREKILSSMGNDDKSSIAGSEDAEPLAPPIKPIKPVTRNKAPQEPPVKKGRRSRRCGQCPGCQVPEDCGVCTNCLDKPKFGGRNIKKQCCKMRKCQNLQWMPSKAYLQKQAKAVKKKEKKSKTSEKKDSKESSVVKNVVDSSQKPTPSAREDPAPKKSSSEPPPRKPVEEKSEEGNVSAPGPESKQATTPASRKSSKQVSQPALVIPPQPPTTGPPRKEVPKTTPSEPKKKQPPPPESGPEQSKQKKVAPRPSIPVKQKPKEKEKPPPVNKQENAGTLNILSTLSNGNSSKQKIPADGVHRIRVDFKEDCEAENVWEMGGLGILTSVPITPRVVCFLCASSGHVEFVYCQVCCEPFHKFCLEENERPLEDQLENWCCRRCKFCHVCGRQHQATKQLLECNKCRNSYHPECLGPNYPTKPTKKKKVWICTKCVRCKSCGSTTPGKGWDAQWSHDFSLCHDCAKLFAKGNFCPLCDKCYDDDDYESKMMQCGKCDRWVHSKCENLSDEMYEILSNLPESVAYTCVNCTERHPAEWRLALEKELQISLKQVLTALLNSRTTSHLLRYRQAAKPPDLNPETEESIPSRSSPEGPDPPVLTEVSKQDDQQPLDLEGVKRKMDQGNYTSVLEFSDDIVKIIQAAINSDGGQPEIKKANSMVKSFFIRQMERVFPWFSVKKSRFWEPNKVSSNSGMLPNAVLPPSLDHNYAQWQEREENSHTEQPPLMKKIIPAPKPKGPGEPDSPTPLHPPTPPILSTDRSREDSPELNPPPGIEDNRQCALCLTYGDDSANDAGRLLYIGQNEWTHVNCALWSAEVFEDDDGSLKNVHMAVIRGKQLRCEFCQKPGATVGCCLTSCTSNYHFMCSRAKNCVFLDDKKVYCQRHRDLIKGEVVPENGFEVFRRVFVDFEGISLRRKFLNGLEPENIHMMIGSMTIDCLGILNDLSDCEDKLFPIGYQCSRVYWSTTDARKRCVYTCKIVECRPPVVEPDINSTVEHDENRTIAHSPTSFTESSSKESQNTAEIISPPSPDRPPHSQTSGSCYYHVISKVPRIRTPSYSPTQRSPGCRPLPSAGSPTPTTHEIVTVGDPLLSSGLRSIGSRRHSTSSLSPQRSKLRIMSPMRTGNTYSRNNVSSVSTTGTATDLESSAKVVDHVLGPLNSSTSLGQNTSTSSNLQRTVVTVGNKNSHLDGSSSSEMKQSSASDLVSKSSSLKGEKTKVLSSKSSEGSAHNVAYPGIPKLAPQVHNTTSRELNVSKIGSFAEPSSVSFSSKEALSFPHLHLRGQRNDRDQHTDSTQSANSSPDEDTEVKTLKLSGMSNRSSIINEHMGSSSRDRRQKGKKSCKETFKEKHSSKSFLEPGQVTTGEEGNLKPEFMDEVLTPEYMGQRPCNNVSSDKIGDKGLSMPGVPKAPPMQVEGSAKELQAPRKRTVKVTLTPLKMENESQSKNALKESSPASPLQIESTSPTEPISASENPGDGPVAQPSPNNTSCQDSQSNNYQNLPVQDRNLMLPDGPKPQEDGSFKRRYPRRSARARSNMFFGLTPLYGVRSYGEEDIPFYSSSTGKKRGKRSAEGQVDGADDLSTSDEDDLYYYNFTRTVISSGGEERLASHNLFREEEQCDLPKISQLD
Sequence of Menin/Histone-lysine N-methyltransferase MLL (Q03164 2719-3969 partner limits assumed, one chain of several): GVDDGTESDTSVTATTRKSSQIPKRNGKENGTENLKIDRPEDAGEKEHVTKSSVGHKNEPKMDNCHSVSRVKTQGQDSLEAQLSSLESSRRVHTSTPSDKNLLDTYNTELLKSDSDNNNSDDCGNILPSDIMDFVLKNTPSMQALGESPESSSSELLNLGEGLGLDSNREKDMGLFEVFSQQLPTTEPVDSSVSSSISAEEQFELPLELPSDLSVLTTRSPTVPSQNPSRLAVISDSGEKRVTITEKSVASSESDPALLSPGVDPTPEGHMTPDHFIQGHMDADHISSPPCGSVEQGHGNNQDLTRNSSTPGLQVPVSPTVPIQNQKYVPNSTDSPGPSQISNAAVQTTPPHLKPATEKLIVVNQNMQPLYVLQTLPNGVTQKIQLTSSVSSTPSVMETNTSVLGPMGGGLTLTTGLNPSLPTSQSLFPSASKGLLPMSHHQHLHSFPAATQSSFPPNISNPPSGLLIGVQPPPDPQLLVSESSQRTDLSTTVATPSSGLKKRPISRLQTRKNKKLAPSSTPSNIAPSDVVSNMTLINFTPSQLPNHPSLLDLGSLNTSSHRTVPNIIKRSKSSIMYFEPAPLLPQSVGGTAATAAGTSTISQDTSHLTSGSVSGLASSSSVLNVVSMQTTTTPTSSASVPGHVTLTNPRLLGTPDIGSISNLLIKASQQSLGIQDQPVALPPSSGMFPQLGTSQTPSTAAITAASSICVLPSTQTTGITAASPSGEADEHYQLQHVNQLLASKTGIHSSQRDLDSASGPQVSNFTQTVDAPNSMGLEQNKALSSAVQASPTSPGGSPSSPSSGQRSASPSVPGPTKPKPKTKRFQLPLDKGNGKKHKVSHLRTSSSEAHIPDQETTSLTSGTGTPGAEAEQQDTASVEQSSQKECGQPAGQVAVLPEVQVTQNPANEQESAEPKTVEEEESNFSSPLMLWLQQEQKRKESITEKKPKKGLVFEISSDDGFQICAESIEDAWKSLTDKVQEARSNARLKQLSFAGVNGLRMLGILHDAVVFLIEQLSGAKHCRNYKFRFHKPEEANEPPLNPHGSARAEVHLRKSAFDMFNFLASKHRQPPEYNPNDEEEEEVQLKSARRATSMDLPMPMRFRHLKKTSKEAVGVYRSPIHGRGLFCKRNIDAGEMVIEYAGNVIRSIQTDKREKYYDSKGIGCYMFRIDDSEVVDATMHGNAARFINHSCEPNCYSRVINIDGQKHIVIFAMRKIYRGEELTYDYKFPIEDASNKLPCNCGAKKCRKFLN

Bone marrow cell = assay: Selectivity index, ratio of GI50 for Hoxa9/Meis1 transformed mouse bone marrow cells to GI50 for MLL-AF9 transformed mouse bone marrow cells; format: functional
Mus musculus [5] = assay: AUC in C57BL/6 mouse at 30 mg/kg, po after 24 hrs by LC-MS/MS analysis; format: ADME, organism-based; design: time < 24 hr, dose 30 mg/kg, route oral; settings: in vivo
How it was run: (§1)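 Female C57BL/6 mice dosed iv at 15 mg/kg or orally at 30 mg/kg in 25% DMSO/25% PEG-400/50% PBS (v/v). Serial 50 μL blood samples collected over 24 h (8 h in one experiment), spun to plasma; concentrations by validated LC-MS/MS in positive-ion MRM mode; parameters from noncompartmental analysis.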

Mus musculus [6] = assay: Volume of distribution at steady state in C57BL/6 mouse at 15 mg/kg, iv after 24 hrs by LC-MS/MS analysis; format: ADME, organism-based; settings: in vivo; how it was run: as §1
Mus musculus [7] = assay: Half life in C57BL/6 mouse at 30 mg/kg, po after 24 hrs by LC-MS/MS analysis; format: ADME, organism-based; settings: in vivo; how it was run: as §1
Mus musculus [8] = assay: Half life in C57BL/6 mouse at 15 mg/kg, iv after 24 hrs by LC-MS/MS analysis; format: ADME, organism-based; settings: in vivo; how it was run: as §1
[9] = Clearance in C57BL/6 mouse at 15 mg/kg, iv after 24 hrs by LC-MS/MS analysis; format: ADME, organism-based; settings: in vivo; how it was run: as §1
Mus musculus [10] = assay: Oral bioavailability in C57BL/6 mouse at 30 mg/kg after 24 hrs by LC-MS/MS analysis; format: ADME, organism-based; settings: in vivo; how it was run: as §1
Mus musculus [11] = assay: Cmax in C57BL/6 mouse plasma at 30 mg/kg, po after 24 hrs by LC-MS/MS analysis; format: ADME, organism-based; design: dose 30 mg/kg, route oral; settings: in vivo; how it was run: as §1
Mus musculus [12] = assay: Tmax in C57BL/6 mouse plasma at 30 mg/kg, po after 24 hrs by LC-MS/MS analysis; format: ADME, organism-based; settings: in vivo; how it was run: as §1
Mus musculus [13] = assay: AUC in C57BL/6 mouse at 15 mg/kg, iv after 24 hrs by LC-MS/MS analysis; format: ADME, organism-based; design: dose 15 mg/kg, time < 24 hr, route intravenous; settings: in vivo; how it was run: as §1
Menin = biological target: T1, Menin (Homo sapiens, UniProt O00255); assay: Binding affinity to menin (unknown origin)
T1 sequence (O00255 whole entry): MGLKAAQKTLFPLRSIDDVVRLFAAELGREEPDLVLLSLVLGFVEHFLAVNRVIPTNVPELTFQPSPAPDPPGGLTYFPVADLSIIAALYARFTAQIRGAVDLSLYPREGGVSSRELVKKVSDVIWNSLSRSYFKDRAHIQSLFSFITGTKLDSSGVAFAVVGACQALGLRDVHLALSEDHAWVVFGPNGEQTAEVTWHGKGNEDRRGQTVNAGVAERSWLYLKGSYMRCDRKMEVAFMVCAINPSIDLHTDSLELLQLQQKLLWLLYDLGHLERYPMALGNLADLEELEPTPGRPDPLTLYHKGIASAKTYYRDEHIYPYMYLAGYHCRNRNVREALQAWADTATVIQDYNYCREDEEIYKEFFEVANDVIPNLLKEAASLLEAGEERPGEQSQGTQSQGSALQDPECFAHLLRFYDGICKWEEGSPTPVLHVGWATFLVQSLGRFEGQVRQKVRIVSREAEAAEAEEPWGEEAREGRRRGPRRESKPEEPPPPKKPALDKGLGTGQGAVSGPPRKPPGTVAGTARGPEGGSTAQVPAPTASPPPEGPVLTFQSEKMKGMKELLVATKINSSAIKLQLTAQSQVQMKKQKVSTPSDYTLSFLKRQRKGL

t1/2 [2] [min]	IC50 [4] [µM]	AUC (Mus musculus [5]) [µg·h/mL]	Vdss (Mus musculus [6]) [L/kg]	t1/2 (Mus musculus [7]) [min]	t1/2 (Mus musculus [8]) [min]	clearance [9] [L/h/kg]	F (Mus musculus [10]) [%]	Cmax (Mus musculus [11]) [µg/mL]	Tmax (Mus musculus [12]) [min]	AUC (Mus musculus [13]) [µg·h/mL]	Kd (Menin) [µM]	SMILES	GI50 [1] [µM]	GI50 [3] [µM]	RatioGI50 (Bone marrow cell)
25	0.017	–	–	–	–	–	–	–	–	–	–	Cc1c(CN2CCC(Nc3ncnc4sc(CC(F)(F)F)cc34)CC2)c(O)cc2c1cc(C#N)n2Cc1c[nH]nn1	10	0.42	24
8.3	0.023	–	–	–	–	–	–	–	–	–	–	N#Cc1cc2cc(CN3CCC(Nc4ncnc5sc(CC(F)(F)F)cc45)CC3)ccc2n1Cc1cn[nH]c1	6.9	0.26	27
59	0.027	–	–	–	–	–	–	–	–	–	–	Cc1c(CN2CCC(Nc3ncnc4sc(CC(F)(F)F)cc34)CC2)ccc2c1cc(C#N)n2CC(N)=O	> 25	0.47	>53
11	0.027	–	–	–	–	–	–	–	–	–	–	Cc1c(CN2CCC(Nc3ncnc4sc(CC(F)(F)F)cc34)CC2)c(O)cc2c1cc(C#N)n2CCO	10	0.4	25
25	0.018	–	–	–	–	–	–	–	–	–	–	Cc1c(CN2CCC(Nc3ncnc4sc(CC(F)(F)F)cc34)CC2)c(O)cc2c1cc(C#N)n2Cc1cn[nH]c1	13	0.27	48
4.8	0.111	–	–	–	–	–	–	–	–	–	–	Cc1c(C#N)[nH]c2ccc(CN3CCC(Nc4ncnc5sc(CC(F)(F)F)cc45)CC3)cc12	–	2.6	–
59	0.023	–	–	–	–	–	–	–	–	–	–	Cc1c(CN2CCC(Nc3ncnc4sc(CC(F)(F)F)cc34)CC2)ccc2c1cc(C#N)n2Cc1c[nH]nn1	8	0.25	32
7.8	0.016	–	–	–	–	–	–	–	–	–	–	COc1cc2c(cc(C#N)n2CCO)c(C)c1CN1CCC(Nc2ncnc3sc(CC(F)(F)F)cc23)CC1	15	0.36	69
11	0.027	–	–	–	–	–	–	–	–	–	–	N#Cc1cc2cc(CN3CCC(Nc4ncnc5sc(CC(F)(F)F)cc45)CC3)ccc2n1Cc1c[nH]nn1	10	0.33	30
18	0.035	–	–	–	–	–	–	–	–	–	–	N#Cc1cc2cc(CN3CCC(Nc4ncnc5sc(CC(F)(F)F)cc45)CC3)ccc2n1CCO	6.2	1.1	5.6
< 3	0.101	–	–	–	–	–	–	–	–	–	–	COCC(O)Cn1c(C#N)cc2cc(CN3CCC(Nc4ncnc5sc(CC(F)(F)F)cc45)CC3)ccc21 (stereo unspecified)	–	2.1	–
> 60	0.037	–	–	–	–	–	–	–	–	–	–	COc1cc2c(cc(C#N)n2CC(N)=O)c(C)c1CN1CCC(Nc2ncnc3sc(CC(F)(F)F)cc23)CC1	> 25	0.42	>60
32	0.016	–	–	–	–	–	–	–	–	–	–	COc1cc2c(cc(C#N)n2Cc2c[nH]nn2)c(C)c1CN1CCC(Nc2ncnc3sc(CC(F)(F)F)cc23)CC1	9	0.41	22
28	0.022	–	–	–	–	–	–	–	–	–	–	N#Cc1cc2c(Cl)c(CN3CCC(Nc4ncnc5sc(CC(F)(F)F)cc45)CC3)ccc2[nH]1	11	1.1	10
23	0.044	–	–	–	–	–	–	–	–	–	–	Cc1c(CN2CCC(Nc3ncnc4sc(CC(F)(F)F)cc34)CC2)ccc2c1cc(C#N)n2CCO	5.6	0.44	13
35	0.024	–	–	–	–	–	–	–	–	–	–	COc1cc2c(cc1CN1CCC(Nc3ncnc4sc(CC(F)(F)F)cc34)CC1)cc(C#N)n2Cc1cn[nH]c1	6.7	0.29	23

The remaining lines, values behind:

SMILES	t1/2 [2] [min]	IC50 [4] [µM]	AUC (Mus musculus [5]) [µg·h/mL]	Vdss (Mus musculus [6]) [L/kg]	t1/2 (Mus musculus [7]) [min]	t1/2 (Mus musculus [8]) [min]	clearance [9] [L/h/kg]	F (Mus musculus [10]) [%]	Cmax (Mus musculus [11]) [µg/mL]	Tmax (Mus musculus [12]) [min]	AUC (Mus musculus [13]) [µg·h/mL]	Kd (Menin) [µM]	GI50 [1] [µM]	GI50 [3] [µM]	RatioGI50 (Bone marrow cell)
CO[C@H](CO)Cn1c(C#N)cc2cc(CN3CCC(Nc4ncnc5sc(CC(F)(F)F)cc45)CC3)ccc21	5.2	0.037	–	–	–	–	–	–	–	–	–	–	6.9	0.66	11
N#Cc1cc2cc(CN3CCC(Nc4ncnc5sc(CC(F)(F)F)cc45)CC3)ccc2n1C[C@H](O)CO	> 60	0.042	–	–	–	–	–	–	–	–	–	–	–	3.8	–
N#Cc1cc2cc(CN3CCC(Nc4ncnc5sc(CC(F)(F)F)cc45)CC3)ccc2n1C[C@@H](O)CO	48	0.046	–	–	–	–	–	–	–	–	–	–	> 40	1.7	>24
CC(C)OC(CO)Cn1c(C#N)cc2cc(CN3CCC(Nc4ncnc5sc(CC(F)(F)F)cc45)CC3)ccc21 (stereo unspecified)	< 3	0.023	–	–	–	–	–	–	–	–	–	–	3.5	0.18	19
Cc1c(CN2CCC(Nc3ncnc4sc(CC(F)(F)F)cc34)CC2)c(O)cc2[nH]c(C#N)cc12	56	0.027	3.846	4.454	240	102	2.65	34	0.649	120	5.666	–	12	0.22	55
COc1cc2[nH]c(C#N)cc2c(C)c1CN1CCC(Nc2ncnc3sc(CC(F)(F)F)cc23)CC1	39	0.04	8.717	3.698	120	108	1.6	46	2.113	30	9.397	–	11	0.1	110
CC(C(N)=O)n1c(C#N)cc2cc(CN3CCC(Nc4ncnc5sc(CC(F)(F)F)cc45)CC3)ccc21 (stereo unspecified)	–	0.244	–	–	–	–	–	–	–	–	–	–	–	–	–
CCOc1cc2[nH]c(C#N)cc2cc1CN1CCC(Nc2ncnc3sc(CC(F)(F)F)cc23)CC1	11	0.047	–	–	–	–	–	–	–	–	–	–	5.3	0.45	12
N#Cc1[nH]c2ccc(CN3CCC(Nc4ncnc5sc(CC(F)(F)F)cc45)CC3)cc2c1F	5.7	0.096	–	–	–	–	–	–	–	–	–	–	–	1.7	–
N#Cc1[nH]c2ccc(CN3CCC(Nc4ncnc5sc(CC(F)(F)F)cc45)CC3)cc2c1N	27	0.124	–	–	–	–	–	–	–	–	–	–	–	5.2	–
N#Cc1cc2cc(CN3CCC(Nc4ncnc5sc(CC(F)(F)F)cc45)CC3)c(F)cc2[nH]1	9	0.109	–	–	–	–	–	–	–	–	–	–	> 12	3	>4
COc1cc2[nH]c(C#N)cc2cc1CN1CCC(Nc2ncnc3sc(CC(F)(F)F)cc23)CC1	3.7	0.022	–	–	–	–	–	–	–	–	–	–	16	0.34	47
N#Cc1cc2cc(CN3CCC(Nc4ncnc5sc(CC(F)(F)F)cc45)CC3)ccc2[nH]1	6.8	0.031	7.509	6.516	186	186	2.29	57	1.516	60	6.576	0.0236	3	0.55	5.5
Cc1c(CN2CCC(Nc3ncnc4sc(CC(F)(F)F)cc34)CC2)ccc2[nH]c(C#N)cc12	–	–	–	–	–	–	–	–	–	–	–	–	5.6	0.2	–
CO[C@@H](CO)Cn1c(C#N)cc2cc(CN3CCC(Nc4ncnc5sc(CC(F)(F)F)cc45)CC3)ccc21	< 3	0.04	–	–	–	–	–	–	–	–	–	–	9.7	0.36	27
N#Cc1cc2cc(CN3CCC(Nc4ncnc5sc(CC(F)(F)F)cc45)CC3)c(O)cc2[nH]1	6.6	0.02	–	–	–	–	–	–	–	–	–	–	> 10	0.18	>56
N#Cc1cc2cc(CN3CCC(Nc4ncnc5sc(CC(F)(F)F)cc45)CC3)ccc2n1CC(O)CO (racemic)	> 60	0.037	–	–	–	–	–	–	–	–	–	–	> 12	3.4	>3.5
